Measurements reported in ChEMBL document CHEMBL3600382, “A-ring substituted 17β-arylsulfonamides of 17β-aminoestra-1,3,5(10)-trien-3-ol as highly potent reversible inhibitors of steroid sulfatase” (Bioorg Med Chem, 2015).

What was measured:
[1] = system: KM12; experiment: Cytotoxicity against human KM12 cells; assay type: functional
[2] = Cytotoxicity against human EKVX cells; assay type: functional
[3] = system: IGROV-1; experiment: Cytotoxicity against human IGROV1 cells; assay type: functional
[4] = system: T47D; experiment: Cytotoxicity against human T47D cells; assay type: functional
[5] = system: SK-MEL-5; experiment: Cytotoxicity against human SK-MEL-5 cells; assay type: functional
[6] = system: A549; experiment: Cytotoxicity against human A549 cells; assay type: functional
[7] = Cytotoxicity against human NCI-ADR-RES cells; assay type: functional
[8] = system: HCC 2998; experiment: Cytotoxicity against human HCC2998 cells; assay type: functional
[9] = system: NCI-H23; experiment: Cytotoxicity against human NCI-H23 cells; assay type: functional
[10] = system: SK-MEL-2; experiment: Cytotoxicity against human SK-MEL-2 cells; assay type: functional
[11] = system: TK-10; experiment: Cytotoxicity against human TK10 cells; assay type: functional
[12] = system: BT-549; experiment: Cytotoxicity against human BT549 cells; assay type: functional
[13] = system: NCI-H226; experiment: Cytotoxicity against human NCI-H226 cells; assay type: functional
[14] = system: UACC-62; experiment: Cytotoxicity against human UACC62 cells; assay type: functional
[15] = system: LOX IMVI; experiment: Cytotoxicity against human LOXIMVI cells; assay type: functional
[16] = system: SNB-75; experiment: Cytotoxicity against human SNB75 cells; assay type: functional
[17] = system: SR; experiment: Cytotoxicity against human SR cells; assay type: functional
[18] = system: RXF 393; experiment: Cytotoxicity against human RXF393 cells; assay type: functional
[19] = target: T1, Steryl-sulfatase (Homo sapiens, UniProt P08842); experiment: Inhibition of STS (unknown origin) using 4-MUS as substrate measured over 10 mins by fluorescence assay
T1 sequence (P08842 whole entry): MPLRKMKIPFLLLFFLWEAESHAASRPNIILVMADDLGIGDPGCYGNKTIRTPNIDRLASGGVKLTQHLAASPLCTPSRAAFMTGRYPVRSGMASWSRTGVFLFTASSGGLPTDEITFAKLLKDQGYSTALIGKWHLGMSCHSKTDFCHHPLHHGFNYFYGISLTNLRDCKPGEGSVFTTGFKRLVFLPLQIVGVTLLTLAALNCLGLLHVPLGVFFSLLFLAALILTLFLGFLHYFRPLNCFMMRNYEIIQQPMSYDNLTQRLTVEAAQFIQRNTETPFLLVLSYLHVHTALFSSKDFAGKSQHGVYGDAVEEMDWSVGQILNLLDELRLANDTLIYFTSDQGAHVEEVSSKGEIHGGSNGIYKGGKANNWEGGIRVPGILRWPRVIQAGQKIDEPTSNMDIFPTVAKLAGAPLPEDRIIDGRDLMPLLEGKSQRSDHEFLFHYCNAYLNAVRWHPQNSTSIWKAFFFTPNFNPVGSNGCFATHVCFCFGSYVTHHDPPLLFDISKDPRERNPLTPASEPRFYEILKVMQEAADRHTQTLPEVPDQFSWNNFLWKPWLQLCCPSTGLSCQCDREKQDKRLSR
Method in brief: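 Purified STS (10 nM final) in 0.1 M Tris-HCl pH 7.0 containing Triton X-100, 4-MUS 200 µM final, and inhibitor at eleven concentrations (5 nM–5 µM). Ex 360/em 460 fluorescence read over 10 min at 24 °C, in quadruplicate, with no-enzyme controls. Vi/V0 from initial rates fit to a slope-factor equation. For tight binders, Ki app is the y-intercept of IC50 vs [E] (10–80 nM).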

[20] = system: U-251; experiment: Cytotoxicity against human U251 cells; assay type: functional
[21] = system: SK-OV-3; experiment: Cytotoxicity against human SKOV3 cells; assay type: functional
[22] = system: HT-29; experiment: Cytotoxicity against human HT-29 cells; assay type: functional
[23] = system: OVCAR-5; experiment: Cytotoxicity against human OVCAR5 cells; assay type: functional
[24] = system: MCF7; experiment: Cytotoxicity against human MCF7 cells; assay type: functional
[25] = system: OVCAR-8; experiment: Cytotoxicity against human OVCAR8 cells; assay type: functional
[26] = system: MDA-MB-468; experiment: Cytotoxicity against human MDA-MB-468 cells; assay type: functional
[27] = system: MOLT-4; experiment: Cytotoxicity against human MOLT4 cells; assay type: functional
[28] = system: CCRF-CEM; experiment: Cytotoxicity against human CCRF-CEM cells; assay type: functional
[29] = system: UACC-257; experiment: Cytotoxicity against human UACC257 cells; assay type: functional
[30] = system: HOP-92; experiment: Cytotoxicity against human HOP92 cells; assay type: functional
[31] = system: MDA-MB-231; experiment: Cytotoxicity against human MDA-MB-231 cells; assay type: functional
[32] = system: HL-60(TB); experiment: Cytotoxicity against human HL-60(TB) cells; assay type: functional
[33] = system: SF-539; experiment: Cytotoxicity against human SF539 cells; assay type: functional
[34] = system: SF-295; experiment: Cytotoxicity against human SF295 cells; assay type: functional
[35] = system: M14; experiment: Cytotoxicity against human M14 cells; assay type: functional
[36] = system: MDA-MB-435; experiment: Cytotoxicity against human MDA-MB-435 cells; assay type: functional
[37] = system: COLO 205; experiment: Cytotoxicity against human COLO205 cells; assay type: functional
[38] = system: OVCAR-3; experiment: Cytotoxicity against human OVCAR3 cells; assay type: functional
[39] = system: NCI-H460; experiment: Cytotoxicity against human NCI-H460 cells; assay type: functional
[40] = system: ACHN; experiment: Cytotoxicity against human ACHN cells; assay type: functional
[41] = system: SN12C; experiment: Cytotoxicity against human SN12C cells; assay type: functional
[42] = system: CAKI-1; experiment: Cytotoxicity against human Caki1 cells; assay type: functional
[43] = system: SW-620; experiment: Cytotoxicity against human SW620 cells; assay type: functional
[44] = system: PC-3; experiment: Cytotoxicity against human PC3 cells; assay type: functional
[45] = system: RPMI-8226; experiment: Cytotoxicity against human RPMI8226 cells; assay type: functional
[46] = system: A498; experiment: Cytotoxicity against human A498 cells; assay type: functional
[47] = system: SF-268; experiment: Cytotoxicity against human SF268 cells; assay type: functional
[48] = system: 786-0; experiment: Cytotoxicity against human 786-0 cells; assay type: functional
[49] = Cytotoxicity against human Hs578T cells; assay type: functional; settings: Hs-578T

C[C@]12CC[C@@H]3c4ccc(O)c([N+](=O)[O-])c4CC[C@H]3[C@@H]1CC[C@@H]2NS(=O)(=O)c1cccc(Br)c1
GI50 [1]: 1000 nM
GI50 [2]: 1000 nM
GI50 [3]: 1000 nM
GI50 [4]: 2500 nM
GI50 [5]: 1000 nM
GI50 [6]: 1000 nM
GI50 [7]: 1000 nM
GI50 [8]: 1000 nM
GI50 [9]: 1000 nM
GI50 [10]: 1000 nM
GI50 [11]: 1000 nM
GI50 [12]: 1600 nM
GI50 [13]: 1000 nM
GI50 [14]: 1000 nM
GI50 [15]: 1000 nM
GI50 [16]: 1000 nM
GI50 [17]: 1000 nM
GI50 [18]: 1000 nM
IC50 [19]: 12 nM
GI50 [20]: 1000 nM
GI50 [21]: 1000 nM
GI50 [22]: 1000 nM
GI50 [23]: 1000 nM
GI50 [24]: 1900 nM
GI50 [25]: 1000 nM
GI50 [26]: 2200 nM
GI50 [27]: 1000 nM
GI50 [28]: 1000 nM
GI50 [29]: 1000 nM
GI50 [30]: 1000 nM
GI50 [31]: 1500 nM
GI50 [32]: 1000 nM
GI50 [33]: 1000 nM
GI50 [34]: 1000 nM
GI50 [35]: 1000 nM
GI50 [36]: 1000 nM
GI50 [37]: 1000 nM
GI50 [38]: 1000 nM
GI50 [39]: 1000 nM
GI50 [40]: 1000 nM
GI50 [41]: 1000 nM
GI50 [42]: 1000 nM
GI50 [43]: 1000 nM
GI50 [44]: 1000 nM
GI50 [45]: 1000 nM
GI50 [46]: 1000 nM
GI50 [47]: 1000 nM
GI50 [48]: 1000 nM
GI50 [49]: 2100 nM

C[C@]12CC[C@@H]3c4ccc(O)c([N+](=O)[O-])c4CC[C@H]3[C@@H]1CC[C@@H]2NS(=O)(=O)c1cccc(C(F)(F)F)c1
GI50 [1]: 1000 nM
GI50 [2]: 1000 nM
GI50 [3]: 1000 nM
GI50 [4]: 1800 nM
GI50 [5]: 1000 nM
GI50 [6]: 1000 nM
GI50 [7]: 1000 nM
GI50 [8]: 1000 nM
GI50 [9]: 1000 nM
GI50 [10]: 1000 nM
GI50 [11]: 1000 nM
GI50 [12]: 1900 nM
GI50 [13]: 1000 nM
GI50 [14]: 1000 nM
GI50 [15]: 1000 nM
GI50 [16]: 1000 nM
GI50 [17]: 1000 nM
GI50 [18]: 1000 nM
IC50 [19]: 11 nM
GI50 [20]: 1000 nM
GI50 [21]: 1000 nM
GI50 [22]: 1000 nM
GI50 [23]: 1000 nM
GI50 [24]: 1800 nM
GI50 [25]: 1000 nM
GI50 [26]: 2700 nM
GI50 [27]: 1000 nM
GI50 [28]: 1000 nM
GI50 [29]: 1000 nM
GI50 [30]: 1000 nM
GI50 [31]: 1900 nM
GI50 [32]: 1000 nM
GI50 [33]: 1000 nM
GI50 [34]: 1000 nM
GI50 [35]: 1000 nM
GI50 [36]: 1000 nM
GI50 [37]: 1000 nM
GI50 [38]: 1000 nM
GI50 [39]: 1000 nM
GI50 [40]: 1000 nM
GI50 [41]: 1000 nM
GI50 [42]: 1000 nM
GI50 [43]: 1000 nM
GI50 [44]: 1000 nM
GI50 [45]: 1000 nM
GI50 [46]: 1000 nM
GI50 [47]: 1000 nM
GI50 [48]: 1000 nM
GI50 [49]: 2200 nM

C[C@]12CC[C@@H]3c4ccc(O)cc4CC[C@H]3[C@@H]1CC[C@@H]2NS(=O)(=O)c1cccc(C(F)(F)F)c1
GI50 [1]: 1000 nM
GI50 [2]: 1000 nM
GI50 [3]: 1000 nM
GI50 [4]: 3700 nM
GI50 [5]: 1000 nM
GI50 [6]: 1000 nM
GI50 [7]: 1000 nM
GI50 [8]: 1000 nM
GI50 [9]: 1000 nM
GI50 [10]: 1000 nM
GI50 [11]: 1000 nM
GI50 [12]: 2700 nM
GI50 [13]: 1000 nM
GI50 [14]: 1000 nM
GI50 [15]: 1000 nM
GI50 [16]: 1000 nM
GI50 [17]: 1000 nM
GI50 [18]: 1000 nM
GI50 [20]: 1000 nM
GI50 [21]: 1000 nM
GI50 [22]: 1000 nM
GI50 [23]: 1000 nM
GI50 [24]: 2700 nM
GI50 [25]: 1000 nM
GI50 [26]: 4100 nM
GI50 [27]: 1000 nM
GI50 [28]: 1000 nM
GI50 [29]: 1000 nM
GI50 [30]: 1000 nM
GI50 [31]: 2400 nM
GI50 [32]: 1000 nM
GI50 [33]: 1000 nM
GI50 [34]: 1000 nM
GI50 [35]: 1000 nM
GI50 [36]: 1000 nM
GI50 [37]: 1000 nM
GI50 [38]: 1000 nM
GI50 [39]: 1000 nM
GI50 [40]: 1000 nM
GI50 [41]: 1000 nM
GI50 [42]: 1000 nM
GI50 [43]: 1000 nM
GI50 [44]: 1000 nM
GI50 [45]: 1000 nM
GI50 [46]: 1000 nM
GI50 [47]: 1000 nM
GI50 [48]: 1000 nM
GI50 [49]: 3200 nM

C[C@]12CC[C@@H]3c4cc([N+](=O)[O-])c(O)cc4CC[C@H]3[C@@H]1CC[C@@H]2NS(=O)(=O)c1ccc(-c2ccccc2)cc1
IC50 [19]: 33 nM
